Measured values: ChEMBL document CHEMBL3407335, “SAR-guided development and characterization of a potent antitumor compound toward B-cell neoplasms with no detectable cytotoxicity toward healthy cells” (J Med Chem, 2015)

How the values were obtained:
[1] = Cytotoxicity against mouse M210B4 cells after 48 hrs by CellTitre-Blue assay; format: cell-based; details: M210B4, 48 h
Procedure, shortened: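 Murine bone marrow fibroblasts served as the non-malignant counter-screen. Compound was tested at six levels (0.1, 1, 5, 10, 50, 100 μM) for 48 h. Viability was read by CellTiter-Blue. IC50 came from at least two independent experiments with three replicates each.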

[2] = Cytotoxicity against human MEC1 cells after 48 hrs by CellTitre-Blue assay; format: functional, cell-based; details: MEC1, 48 h
Procedure, shortened: (§1)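 Screening used phenol red-free RPMI 1640 + L-glutamine with 10% FBS and 1% PenStrep. Exposure was 48 h in triplicate, with CellTiter-Blue read-out. IC50 came from at least two independent experiments, each in triplicate.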

[3] = Cytotoxicity against human OCI-LY7 cells after 48 hrs by CellTitre-Blue assay; format: functional, cell-based; details: OCI-Ly7, 48 h
Procedure, shortened: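 OCI-LY7 assays were run in IMDM + GlutaMAX with 25 mM HEPES, phenol red, 20% FBS and 1% PenStrep. […] Viability was read by CellTiter-Blue. IC50 came from at least two independent experiments, each with three replicates.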

[4] = Cytotoxicity against human U2940 cells after 48 hrs by CellTitre-Blue assay; format: functional, cell-based; details: U-2940, 48 h; procedure, shortened: as §1
PBMC [5] = test: Cytotoxicity against patient PBMC after 48 hrs by CellTitre-Blue assay in presenc of mouse M210B4 cells; format: cell-based; details: Homo sapiens
Procedure, shortened: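 M2-10B4 mouse fibroblasts were seeded and left overnight to form a confluent layer. Medium was then replaced by 3 million PBMC from CLL patients (N = 9), which had been thawed and held overnight, in RPMI with 20% FBS. Cocultures were exposed to increasing compound concentrations for 48 h, in triplicate. CellTiter-Blue viability normalized to vehicle; IC50 from mean values of all samples.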

PBMC [6] = test: Cytotoxicity against healthy human PBMC after 48 hrs by CellTitre-Blue assay; format: cell-based
Procedure, shortened: (§2)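 Cryopreserved PBMC (CLL patients N = 15; healthy donors N = 4) thawed and cultured overnight in phenol red-free RPMI 1640 with L-glutamine and 20% FBS. Suspension culture at 300 000 cells per well with increasing compound concentrations for 48 h, in triplicate. CellTiter-Blue viability normalized to vehicle; IC50 fitted from the mean values of all samples.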

PBMC [7] = test: Cytotoxicity against patient PBMC after 48 hrs by CellTitre-Blue assay; format: cell-based; details: Homo sapiens; procedure, shortened: as §2
K562 [8] = test: Cytotoxicity against human K562 cells after 24 hrs by MTT assay; format: functional, cell-based; details: K562, 24 h
Jurkat [9] = test: Cytotoxicity against human Jurkat cells after 24 hrs by MTT assay; format: functional, cell-based
[10] = Cytotoxicity against human HL60 cells after 48 hrs by CellTitre-Blue assay; format: functional, cell-based; details: HL-60, 48 h
Procedure, shortened: (§3)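 Cell lines in phenol red-free RPMI 1640 with L-glutamine, 10% FBS and 1% penicillin/streptomycin. Cells exposed in triplicate to increasing compound concentrations for 48 h at 37 °C. CellTiter-Blue read-out, normalized to vehicle-only cells. IC50 from two independent experiments.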

CCRF-CEM [11] = test: Cytotoxicity against human CCRF-CEM cells assessed as reduction in cell viability at <1 uM after 48 hrs by CellTitre-Blue assay; format: functional
Procedure, shortened: (§4)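 Cell lines were maintained in RPMI 1640 + GlutaMAX with 10% FBS and 1% penicillin/streptomycin at 37 °C under 5% CO2. For the assay, cells went into phenol red-free RPMI 1640 + L-glutamine with 10% FBS and 1% PenStrep. They were incubated in triplicate with increasing compound concentrations for 48 h. Viability was read by CellTiter-Blue, normalized to vehicle-only cells, and reported as mean plus SD.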

Jurkat [12] = test: Cytotoxicity against human Jurkat cells assessed as reduction in cell viability at <1 uM after 48 hrs by CellTitre-Blue assay; format: functional; procedure, shortened: as §4
Jurkat [13] = test: Cytotoxicity against human Jurkat cells after 48 hrs by CellTitre-Blue assay; format: functional, cell-based; procedure, shortened: as §3
CCRF-CEM [14] = test: Cytotoxicity against human CCRF-CEM cells after 48 hrs by CellTitre-Blue assay; format: functional, cell-based; procedure, shortened: as §3
K562 [15] = test: Cytotoxicity against human K562 cells assessed as reduction in cell viability at <1 uM after 48 hrs by CellTitre-Blue assay; format: functional; procedure, shortened: as §4
[16] = Cytotoxicity against human SU-DHL6 cells after 48 hrs by CellTitre-Blue assay; format: functional, cell-based; details: SU-DHL-6, 48 h; procedure, shortened: as §3
[17] = Cytotoxicity against human SUDHL9 cells after 48 hrs by CellTitre-Blue assay; format: functional, cell-based; details: SUDHL9, 48 h; procedure, shortened: as §3
[18] = Cytotoxicity against human HL60 cells assessed as reduction in cell viability at <1 uM after 48 hrs by CellTitre-Blue assay; format: functional, HL-60; procedure, shortened: as §4

SMILES | IC50 [1] [nM] | IC50 [2] [nM] | IC50 [3] [nM] | IC50 [4] [nM] | further results
CCOc1ccccc1C(=O)/C=C/c1ccc2c(c1)OCO2 | > 100000 | 1100 | 130 | 9500 | 
CCOc1ccc(C(=O)/C=C/c2csc3ccccc23)cc1 |  | 7500 | 4800 | 15000 | 
CCOc1cccc(C(=O)/C=C/c2csc3ccccc23)c1 |  | 2200 | 1700 | 7600 | 
CCOc1ccccc1C(=O)/C=C/c1ccc2sccc2c1 | 21000 | 340 | 340 | 9100 | 
CCOc1cccc(C(=O)/C=C/c2ccc3ccccc3c2)c1 |  | 2900 | 1800 | 16000 | 
C=Cc1cccc(/C=C/C(=O)c2ccccc2OCC)c1 | > 100000 | 200 | 500 | 2500 | 
CCOc1ccccc1C(=O)/C=C/c1ccc2cc(OC)ccc2c1 | > 100000 | 7200 | 1000 | 25000 | 
Cc1ccccc1C(=O)/C=C/c1ccc2ccccc2c1 | 72000 | 6400 | 4900 | 10000 | 
CCOc1ccccc1C(=O)/C=C/c1csc2ccccc12 | 8200 | 170 | 100 | 860 | 
CCOc1ccccc1C(=O)/C=C/c1c2ccccc2cc2ccccc12 |  | > 100000 | > 100000 | > 100000 | 
Nc1nc(F)nc2c1ncn2[C@@H]1O[C@H](CO)[C@@H](O)[C@@H]1O [FLUDARABINE] |  |  |  |  | IC50 (PBMC [5]): 10000 nM; IC50 (PBMC [6]): 14000 nM; IC50 (PBMC [7]): 1900 nM
CCOc1ccccc1C(=O)/C=C/c1cccc2ccccc12 | 17000 | 1900 | 1500 | 7400 | 
CCOc1ccccc1C(=O)/C=C/c1cc2ccccc2c2ccccc12 | > 100000 | 1600 | 680 | 40000 | 
CCOc1ccccc1C(=O)/C=C/c1ccc2ccccc2c1 | 7800 | 60 | 60 | 2400 | IC50 (K562 [8]): 40000 nM; IC50 (Jurkat [9]): 21000 nM
CC(C)Oc1ccccc1C(=O)/C=C/c1ccc2ccccc2c1 | > 100000 | 1200 | 150 | 11000 | 
CCCCOc1ccccc1C(=O)/C=C/c1ccc2ccccc2c1 | > 100000 | 700 | 120 | 5300 | 
COc1ccccc1C(=O)/C=C/c1ccc2ccccc2c1 | 42000 | 430 | 460 | 4100 | 
CCCOc1ccccc1C(=O)/C=C/c1ccc2ccccc2c1 | > 100000 | 130 | 100 | 5300 | 
CCOc1cccc(C(=O)/C=C/c2cc3ccccc3[nH]2)c1 |  | 3300 | 4800 |  | 
CCOc1ccccc1C(=O)/C=C/c1cc2ccccc2[nH]1 | 19000 | 22 | 52 | 2900 | IC50 [10]: 16 nM; IC50 (PBMC [5]): 680 nM; Activity (CCRF-CEM [11]): <30%; Activity (Jurkat [12]): <30%; IC50 (Jurkat [13]): 38 nM; IC50 (CCRF-CEM [14]): 32 nM; Activity (K562 [15]): 60%; IC50 [16]: 56 nM; IC50 (PBMC [6]): 14000 nM; IC50 [17]: 31 nM; Activity [18]: <30%; IC50 (PBMC [7]): 1200 nM
CCOc1ccc(C(=O)/C=C/c2cc3ccccc3[nH]2)cc1 |  | > 100000 | 25000 |  | 
